# Measurements from ChEMBL document CHEMBL5370575, “Probing the Cytotoxic Signaling Induced by Eupenifeldin in Ovarian Cancer Models” (J Nat Prod, 2023).
# The source made the active and inactive calls. The rule behind the calls is not given here.
# Tests used:
# OVCAR-3 [1] = assay: Induction of ferroptosis in human OVCAR-3 cells at 0.001 to 10 uM in presence of ferrostatin-1 by CellTiterGlo assay; assay type: functional, cell-based; details: dose 0.001-10 µM
# OVCAR-3 [2] = assay: Induction of apoptosis in human OVCAR-3 cells assessed as increase in cleaved PARP expression level at >=10 nM incubated for 72 hrs by Western blotting analysis
# OVCAR-8 [3] = assay: Cytotoxicity against human OVCAR-8 cells assessed as inhibition of cell growth for 72 hrs by CellTiter-Blue cell viability assay; assay type: functional, cell-based; details: OVCAR-8, 72 h
# Summary of the method: (§1)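 5000 cells seeded in triplicate, attached overnight, then exposed for 72 h to serial concentrations in DMSO vehicle (0.05%). Viability was read by fluorometric CellTiter-Blue. IC50 in nM comes from dose–response curves relative to DMSO control. Media: OVCAR3 in RPMI1640, OVCAR5/OVCAR8 in DMEM, hFT33 in DMEM-Ham's F12 50/50, all with 10% FBS. Data are mean ± SEM, three biological replicates.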
# OVCAR-8 [4] = assay: Induction of apoptosis in human OVCAR-8 cells assessed as increase in necrotic cells at 25 nM incubated for 48 hrs by Annexin V-FITC/propidium iodide staining based analysis; assay type: functional, cell-based
# Summary of the method: (§2)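 OVCAR5/OVCAR8 seeded at 175 000 and OVCAR3 at 190 000 cells per 60 mm dish, attached overnight, treated 48 h (10, 25 or 50 nM). Media and cells collected, PBS-washed, stained with annexin V-FITC/propidium iodide and read on a cell counter with gating per kit. Three biological replicates, mean ± SEM, Dunnett's test.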
# [5] = Toxicity in immunodeficient NCr nu/nu mouse xenografted with human OVCAR-3 cells assessed as change in body weight at 0.5 mg/kg, ip administrated once per day for 4 days measured measured on day 7 relative to control; assay type: organism-based; details: in vivo, 168 h, time 7 day
# Summary of the method: (§3)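 Female immunodeficient NCr nu/nu mice, 6–8 weeks old, carried cells sealed in polyvinylidene fluoride hollow fibers implanted intraperitoneally on day 0. Dosing was i.p. once daily on days 3–6 in 2% DMSO:48% PEG300:50% H2O, diluted with H2O. Body weight was followed over the study, and fibers were retrieved on day 7.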
# OVCAR-5 [6] = assay: Induction of apoptosis in human OVCAR-5 cells assessed as increase in caspase-3/7 activity at 50 nM incubated for 48 hrs by fluorescent reporter assay
# OVCAR-8 [7] = assay: Induction of apoptosis in human OVCAR-8 cells assessed as increase in caspase-3/7 activity at 50 nM incubated for 48 hrs by fluorescent reporter assay
# OVCAR-3 (Homo sapiens) [8] = assay: Anti-ferroptotic activity against human OVCAR-3 cells assessed as decrease in lipid peroxidation at 50 nM incubated for 24 hrs by C11-BODIPY staining based flow cytometric analysis
# OVCAR-3 [9] = assay: Antitumor activity against human OVCAR-3 cells xenografted in immunodeficient NCr nu/nu mouse assessed as reduction in cell survival at 0.5 mg/kg, ip administrated once per day for 4 days measured on day 7 by MTT assay; assay type: functional, organism-based; details: time 7.0 day
# Summary of the method: (§4)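 Female immunodeficient NCr nu/nu mice (6–8 weeks) carried intraperitoneal polyvinylidene fluoride hollow fibres holding OVCAR3 and OVCAR8 cells (day 0). Dosed ip once daily on days 3–6 in 2% DMSO/48% PEG300/50% H₂O diluted with H₂O. Fibres retrieved on day 7; cell viability by modified MTT assay. One-way ANOVA with Dunnett's test vs vehicle.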
# OVCAR-5 [10] = assay: Induction of apoptosis in human OVCAR-5 cells assessed as decrease in caspase-3/7 activity at 50 nM incubated for 48 hrs in presence of by ZVAD-FMK fluorescent reporter assay
# OVCAR-5 [11] = assay: Cytotoxicity against human OVCAR-5 cells assessed as inhibition of cell growth for 72 hrs by CellTiter-Blue cell viability assay; assay type: functional, cell-based; details: OVCAR-5, 72 h; summary of the method: as §1
# OVCAR-3 [12] = assay: Anti-ferroptotic activity against human OVCAR-3 cells assessed as decrease in lipid peroxidation at 50 nM incubated for 24 hrs by C11-BODIPY staining based flow cytometric analysis; assay type: functional, cell-based
# Summary of the method: (§5)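 Cells treated 24 h with 50 nM, with or without 2 μM ferrostatin-1; lipid peroxidation read as C11-BODIPY fluorescence in the green channel by flow cytometry.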
# OVCAR-3 [13] = assay: Cytotoxicity against human OVCAR-3 cells assessed as reduction in colony formation at 10 nM incubated for 8 hrs measured after 15 days by crystal violet staining based analysis; assay type: functional, cell-based; details: time 368.0 hrs
# Summary of the method: (§6)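 Seeded at 200 cells per dish, attached overnight, exposed 8 h to 10 nM (DMSO vehicle 0.1%), then grown 15 days in untreated growth medium. Colonies fixed with 4% paraformaldehyde, stained with 0.05% crystal violet, counted and normalised to vehicle. Mean ± SEM, three biological replicates, one-way ANOVA with Dunnett's test.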
# OVCAR-5 [14] = assay: Induction of apoptosis in human OVCAR-5 cells at 25 nM incubated for 48 hrs by Annexin V-FITC/propidium iodide staining based analysis; assay type: functional, cell-based; summary of the method: as §2
# OVCAR-3 [15] = assay: Anti-ferroptotic activity against human OVCAR-3 cells assessed as decrease in lipid peroxidation at 50 nM incubated for 24 hrs in presence of ferrostatin-1 by C11-BODIPY staining based flow cytometric analysis; assay type: functional, cell-based; summary of the method: as §5
# OVCAR-3 [16] = assay: Induction of autophagy in human OVCAR-3 cells assessed as reduction in cell viability at 25 nM incubated for 72 hrs in presence of bafilomycin by CellTiter-Blue Cell Viability assay; assay type: functional, cell-based
# Summary of the method: (§7)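 5000 cells/well attached overnight, then treated 72 h with 25 nM alone or with bafilomycin A1 (5 nM; OVCAR8 also at 1 nM); bafilomycin alone as control. Viability by CellTiter-Blue fluorescence, normalised to vehicle. One-way ANOVA with Tukey's test.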
# OVCAR-3 [17] = assay: Induction of apoptosis in human OVCAR-3 cells assessed as decrease in caspase-3/7 activity at 50 nM incubated for 48 hrs in presence of by ZVAD-FMK fluorescent reporter assay
# OVCAR-8 [18] = assay: Induction of apoptosis in human OVCAR-8 cells assessed as decrease in caspase-3/7 activity at 50 nM incubated for 48 hrs in presence of by ZVAD-FMK fluorescent reporter assay
# OVCAR-8 [19] = assay: Antitumor activity against human OVCAR-8 cells xenografted in immunodeficient NCr nu/nu mouse assessed as reduction in cell survival at 0.5 mg/kg, ip administrated once per day for 4 days measured on day 7 by MTT assay; assay type: functional, organism-based; details: time 7.0 day; summary of the method: as §4
# OVCAR-5 [20] = assay: Inhibition of cell migration in human OVCAR-5 cells assessed as decrease in wound closure at 10 to 25 nM incubated for 48 hrs by wound healing assay; assay type: functional, cell-based; details: dose 10-25 nM
# Summary of the method: (§8)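 Confluent monolayers scratched once, washed with PBS, then treated with 10 or 25 nM (paclitaxel 10 nM control) for 48 h. Scratch area imaged at 4× at 0 and 48 h, measured and normalised to vehicle. One-way ANOVA with Dunnett's test.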
# [21] = Toxicity in immunodeficient NCr nu/nu mouse xenografted with human OVCAR-8 cells assessed as change in body weight at 0.5 mg/kg, ip administrated once per day for 4 days measured measured on day 7 relative to control; assay type: organism-based; details: in vivo, 168 h, time 7 day; summary of the method: as §3
# OVCAR-3 [22] = assay: Cytotoxicity against human OVCAR-3 cells assessed as inhibition of cell growth for 72 hrs by CellTiter-Blue cell viability assay; assay type: functional, cell-based; details: OVCAR-3, 72 h; summary of the method: as §1
# HeLa [23] = assay: Induction of autophagy in human HeLa cells harboring eGFP-LC3 assessed as increase in LC3 puncta accumulation at 250 nM incubated for 4 hrs by Hoechst 33342 and DAPI staining based analysis; assay type: functional, cell-based
# Summary of the method: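 HeLa stably expressing eGFP-LC3, 384-well plates, treated 4 h with serial dilutions starting at 250 nM, fixed in 4% formaldehyde, nuclei counterstained, imaged at 10× (FITC); LC3 puncta quantified by image analysis, normalised to DMSO, dose–response fitted.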
# HeLa [24] = assay: Induction of autophagic flux in human HeLa cells harbouring mCherry-eGFP-LC3 assessed as increase in number of autolysosomes at 10 nM incubated for 24 hrs by Hoechst 33342 and DAPI staining based analysis; assay type: functional, cell-based
# Summary of the method: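 HeLa stably expressing mCherry-eGFP-LC3, 384-well plates, treated 24 h, fixed 12 min in 4% formaldehyde, nuclei stained, imaged at 10× under FITC and Texas Red filters; autolysosomes/autophagosomes quantified by high-content analysis and normalised to DMSO; chloroquine as control. Three biological replicates in duplicate.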
# OVCAR-3 [25] = assay: Induction of apoptosis in human OVCAR-3 cells assessed as increase in necrotic cells at 25 nM incubated for 48 hrs by Annexin V-FITC/propidium iodide staining based analysis; assay type: functional, cell-based; summary of the method: as §2
# OVCAR-8 [26] = assay: Inhibition of cell migration in human OVCAR-8 cells assessed as decrease in wound closure at 10 to 25 nM incubated for 48 hrs by wound healing assay; assay type: functional, cell-based; details: dose 10-25 nM; summary of the method: as §8
# OVCAR-5 [27] = assay: Induction of autophagy in human OVCAR-5 cells assessed as reduction in cell viability at 25 nM incubated for 72 hrs in presence of bafilomycin by CellTiter-Blue Cell Viability assay; assay type: functional, cell-based; summary of the method: as §7
# OVCAR-3 [28] = assay: Induction of apoptosis in human OVCAR-3 cells assessed as increase in caspase-3/7 activity at 50 nM incubated for 48 hrs by fluorescent reporter assay
# OVCAR-8 [29] = assay: Induction of apoptosis in human OVCAR-8 cells assessed as increase in apoptotic cells at 25 nM incubated for 48 hrs by Annexin V-FITC/propidium iodide staining based analysis; assay type: functional, cell-based; summary of the method: as §2
# OVCAR-5 [30] = assay: Cytotoxicity against human OVCAR-5 cells assessed as reduction in colony formation at 10 nM incubated for 8 hrs measured after 15 days by crystal violet staining based analysis; assay type: functional, cell-based; details: time 368.0 hrs; summary of the method: as §6
# OVCAR-8 [31] = assay: Cytotoxicity against human OVCAR-8 cells assessed as reduction in colony formation at 10 nM incubated for 8 hrs measured after 15 days by crystal violet staining based analysis; assay type: functional, cell-based; details: time 368.0 hrs; summary of the method: as §6
# OVCAR-8 [32] = assay: Induction of autophagy in human OVCAR-8 cells assessed as reduction in cell viability at 25 nM incubated for 72 hrs in the presence of 1 nM bafilomycin by CellTiter-Blue Cell Viability assay; assay type: functional, cell-based; summary of the method: as §7
# OVCAR-3 [33] = assay: Induction of apoptosis in human OVCAR-3 cells assessed as increase in apoptotic cells at 25 nM incubated for 48 hrs by Annexin V-FITC/propidium iodide staining based analysis; assay type: functional, cell-based; summary of the method: as §2
# OVCAR-3 (Homo sapiens) [34] = assay: Anti-ferroptotic activity against human OVCAR-3 cells assessed as decrease in lipid peroxidation at 50 nM incubated for 24 hrs in presence of ferrostatin-1 by C11-BODIPY staining based flow cytometric analysis
# [35] = Cytotoxicity against human FT33 cells assessed as inhibition of cell growth for 72 hrs by CellTiter-Blue cell viability assay; assay type: toxicity, cell-based; summary of the method: as §1
# OVCAR-3 [36] = assay: Induction of ferroptosis in human OVCAR-3 cells at 0.1 to 10 uM in the presence of ferrostatin-1 by CellTiterGlo assay; assay type: functional, cell-based; details: dose 0.1-10 µM
# Summary of the method: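 OVCAR3 in 384-well plates (1000 cells/well), given 100 nM to 10 μM together with 2 μM ferrostatin-1, in triplicate; viability measured by CellTiter-Glo.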
compound,measurement,setting,value
COC(=O)c1ccc([C@H]2c3[nH]c4ccccc4c3C[C@H](C(=O)OC)N2C(=O)CCl)cc1,Activity,OVCAR-3 [1],inactive
Cc1cc(=O)c(O)cc2c1C[C@H]1CC(C)(C)/C=C/C[C@]3(C)Oc4cc(O)c(=O)cc(C)c4C[C@H]3C[C@H](O)[C@@]1(C)O2,Activity,OVCAR-3 [2],Active
same,IC50,OVCAR-8 [3],12 nM
same,Activity,OVCAR-8 [4],Active
same,Activity,[5],<= 12%
same,Activity,OVCAR-5 [6],Active
same,Activity,OVCAR-8 [7],Active
same,Activity,OVCAR-3 (Homo sapiens) [8],Active
same,Activity,OVCAR-3 [9],Active
same,Activity,OVCAR-5 [10],Active
same,IC50,OVCAR-5 [11],11 nM
same,Activity,OVCAR-3 [12],Active
same,Activity,OVCAR-3 [13],Active
same,Activity,OVCAR-5 [14],inactive
same,Activity,OVCAR-3 [15],Active
same,Activity,OVCAR-3 [16],inactive
same,Activity,OVCAR-3 [17],Active
same,Activity,OVCAR-8 [18],Active
same,Activity,OVCAR-8 [19],inactive
same,inhibition,OVCAR-5 [20],Active
same,Activity,[21],> 12%
same,IC50,OVCAR-3 [22],9.7 nM
same,Activity,HeLa [23],Active
same,Activity,HeLa [24],Active
same,Activity,OVCAR-3 [25],Active
same,inhibition,OVCAR-8 [26],Active
same,Activity,OVCAR-5 [27],inactive
same,Activity,OVCAR-3 [28],Active
same,Activity,OVCAR-8 [29],Active
same,Activity,OVCAR-5 [30],Active
same,Activity,OVCAR-8 [31],Active
same,Activity,OVCAR-8 [32],inactive
same,Activity,OVCAR-3 [33],Active
same,Activity,OVCAR-3 (Homo sapiens) [34],Active
same,IC50 at 72 h,[35],170 nM
same,Activity,OVCAR-3 [36],Active
